V-ATPase pH: regulators of yeast V-ATPase proton pumping, primary screen, pHLuorin cytosolic pH fluorescence; S. cerevisiae; AID 504577, 2011; response, % at 10 µM; 350,000 tested, 0.37% active; in the data active means response mostly above about 7.3%, no sharp cut-off; inactive means mostly below about 5.4%; further: actives read high
UPR CHOP act: activators of apoptotic CHOP UPR arm, primary screen, cell-based, CHO-CHOP luciferase reporter, luminescence, uHTS; UPR activation; percent of tunicamycin response over DMSO baseline; activation, % at 10 µM; 330,000 tested, 0.34% active; AID 449763, 2010;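 active means at 10 µM dose, activation of 40% or more, normalized to positive control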
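Dosing – one dose, 10 µM in 0.5% DMSO · System – CHO-CHOP cells, stable luciferase reporter of PERK-eIF2a-CHOP signalling · Input – 500 cells/well · Control set – tunicamycin 10 µg/mL final as positive, DMSO-only wells as negative · Timing – 6 h compound treatment, 37 °C · Measure – % activation vs tunicamycin · Technique – luminescence read with Steady-Glo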
UPR XBP1 act: activators of adaptive XBP1 UPR arm, primary screen, cell-based, CHO-XBP1 luciferase reporter, luminescence, uHTS; activation, % at 20 µM; IRE1-XBP1 UPR activation; percent of tunicamycin response, DMSO as zero; 330,000 tested, 0.33% active;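 active means versus positive control, 20 µM dose yields 30% or more activation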
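Material: CHO-XBP1 cells stably carrying IRE1-XBP1-driven luciferase reporter | Medium: F12 with 10% serum | Compound dosing: 20 µM single concentration, DMSO 1% | Incubation: Overnight seeding at 37 °C, 6 h compound treatment at 37 °C | Detection: Steady-Glo luminescence read | Read-out basis: % activation of reporter signal versus tunicamycin and DMSO controls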
TbMetRS inhib: T. brucei MetRS inhibitors, primary screen, biochemical, luminescence; methionyl-tRNA synthetase (Trypanosoma brucei brucei); purified T. brucei MetRS, ATP depletion, Kinase-Glo luminescence; inhibition, % at 11.9 µM; 360,000 tested, 0.4% active;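 active means inhibition above a per-plate cutoff of the control wells' mean inhibition plus 3 SD, cut at about 5.5% in these data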
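Test system – parasite MetRS enzyme · Reagent – substrates ATP, L-methionine and bulk Escherichia coli tRNA · Doses – 11.9 µM compound single dose, 0.9% DMSO · Times – 15 min enzyme-compound preincubation, 2 h reaction, 10 min detection, 25 °C · Signal – Kinase-Glo luminescence, ATP depletion format · Controls – DMSO-only wells as low control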
CHOP inhibitor: inhibitors of CHOP promoter induction, primary screen, cell-based, unfolded protein response, luciferase reporter. CHO-K1 CHOP-promoter luciferase, tunicamycin-induced, 15-18 h. inhibition, % at 10 µM. 220,000 tested, 3.8% active. AID 2732, 2010;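 active means compounds that reduced the stress-induced luciferase reporter signal by more than about 70% of percent inhibition, limit read from the data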
TbMetRS confirm: T. brucei MetRS inhibitors, confirmation, biochemical, luminescence; T. brucei MetRS enzyme, luminescence (ATP depletion); AID 624412, 2012; 1,400 tested, 93% active; inhibition, % at 11.9 µM; shares compounds with TbMetRS inhib; in the data active means inhibition above about 7%
Jurkat cytotox: Jurkat T cell cytotoxicity, cytotoxicity control for T. brucei MetRS inhibitor project, luminescence, high throughput; shares compounds with TbMetRS inhib; 1,400 tested, 12% active; AID 624413, 2012; Jurkat cells viability, ATP luminescence; inhibition, % at 8.3 µM; in the data active means inhibition above about 15%
TbMetRS FP orth: T. brucei MetRS inhibitors, orthogonal assay for T. brucei MetRS inhibitor project, biochemical, fluorescence polarization | shares compounds with TbMetRS inhib | purified T. brucei MetRS | inhibition, % at 11.9 µM | 1,400 tested, 44% active; in the data active means inhibition above about 17%
Of the large screens only hits and unclear results are named; the others gave an inactive call (follow-up assays come after a bar, where shown). The entries come from a sample that favours hits as a whole.

CCOC(=O)c1c(N)n(Cc2ccc(OC)cc2)c2nc3ccccc3nc12	none (no result: V-ATPase pH, UPR CHOP act, UPR XBP1 act, TbMetRS inhib)
Oc1c(Cl)cccc1Cc1cc(Cl)cc(Cl)c1O	none (no result: UPR CHOP act, UPR XBP1 act, CHOP inhibitor)
O=C1Nc2ccccc2C1Cc1nc2ccccc2c(=O)n1-c1ccccc1 (centres undefined)	TbMetRS inhib 9.1 | TbMetRS confirm 6.2 | Jurkat cytotox inactive | TbMetRS FP orth inactive
CN1CCN(/N=C/c2c(O)n(Cc3ccc(F)cc3)c(=O)[nH]c2=O)CC1	none
Cc1cc(C(=O)OCC(=O)Nc2ccc(F)cc2)c(C)n1C1CC1	none (no result: CHOP inhibitor)
Cc1ccc2nc3c(cc2c1)CC1(C(=O)N(C)C(=O)N(C)C1=O)C1COCCN31 (centres undefined)	TbMetRS inhib 7.1 | TbMetRS confirm inactive | Jurkat cytotox inactive | TbMetRS FP orth inactive
CSc1ccc(C(=O)C2CCCN(Cc3cc4ccccc4[nH]3)C2)cc1 (centres undefined)	TbMetRS inhib 7.1, CHOP inhibitor 70.2 | TbMetRS confirm 14.8 | Jurkat cytotox inactive | TbMetRS FP orth inactive
CCOC(=O)c1c(NS(=O)(=O)c2ccccc2)n(CCCOC)c2nc3ccccc3nc12	TbMetRS inhib 13.6 | TbMetRS confirm inactive | Jurkat cytotox inactive | TbMetRS FP orth inactive
CCN(CC)C(=O)c1ccc(NC(=O)c2cccc(C(F)(F)F)c2)cc1	none
Cc1nc2c(=O)n(C)c(=O)nc-2n(C)n1	TbMetRS inhib 30.4 (no result: CHOP inhibitor) | TbMetRS confirm 21.6 | Jurkat cytotox 91.4 | TbMetRS FP orth inactive
Clc1ccc(C(c2ccc(Cl)cc2)n2cc[n+](CC(OCc3ccc(Cl)cc3Cl)c3ccc(Cl)cc3Cl)c2)cc1 (centres undefined)	TbMetRS inhib 8.7 | TbMetRS confirm 13.3 | Jurkat cytotox 82.0 | TbMetRS FP orth 178.0
CCN(CC)C(=O)c1ccc(NC(=O)c2ccc(-n3cncn3)c([N+](=O)[O-])c2)cc1	TbMetRS inhib 8.0 (no result: CHOP inhibitor) | TbMetRS confirm 43.2 | Jurkat cytotox inactive | TbMetRS FP orth 25.7
Cc1ccc2nc3c(cc2c1)CC1(C(=O)N(C)C(=O)N(C)C1=O)C1CCCCN31 (centres undefined)	none
C[C@]12CCC3C(CC[C@H]4C[C@@H](O)CC[C@]34C)C1CC[C@@H]2OC(=O)[C@H](N)CCCCN (some centres undefined)	none (no result: CHOP inhibitor)
CN(C)Cc1c[nH]c2cc([N+](=O)[O-])ccc12	TbMetRS inhib 6.7 (no result: UPR CHOP act, UPR XBP1 act, CHOP inhibitor) | TbMetRS confirm 30.0 | Jurkat cytotox inactive | TbMetRS FP orth inactive
COc1cc(C(=O)OC2C[C@H]3CC[C@@H](C2)N3)ccc1O (some centres undefined)	none (no result: CHOP inhibitor)
CN1C(=O)C(Cc2nc3ccccc3c(=O)n2-c2ccccc2)c2ccccc21 (centres undefined)	none
C1CN(P2(N3CC3)=NP(N3CC3)(N3CC3)=NP(N3CC3)(N3CC3)=N2)CCO1 (centres undefined)	none (no result: UPR CHOP act, UPR XBP1 act, CHOP inhibitor)

Source: PubChem BioAssay (several laboratories)
